# From PubChem BioAssay
# The list is not random: actives were taken first. Their share in the collection is about 4%.
# TAAR1 agonist: agonists of human TAAR1 | 360,000 compounds, 0.99% hits | CHO RD-HGA16 TAAR1, Fluo-8 calcium fluorescence; vehicle wells 0%, saturating PEA agonist 100% | activation, % at 3 µM;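 active = activation above the mean activation of all test compounds in the run plus 3 SD, cut at about 38% in these data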
#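 Signal – calcium-sensitive Fluo-8 signal, excitation 470-495, emission 515-575 nm · System – RD-HGA16 (CHO) cells co-expressing Gα16 and hTAAR1 · Incubation – 17-24 h seeding, 75 min 37 °C dye, 30 min RT · Compound dosing – 3 µM single concentration · Repeats – no replicates (n 1)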
# OX1R antag-1: OX1R (human) antagonism; OX1R-expressing cells, FRET antagonist read-out; O43613; inhibition, % at 6.6 µM; 330,000 compounds, 1.8% hits; AID 485270; in the data active = inhibition mostly above about 38%, no sharp cut-off; inactive = mostly below about 40%;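 note: 0% = agonist challenge alone and 100% = reference antagonist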
# Target sequence (O43613 whole entry, looked up): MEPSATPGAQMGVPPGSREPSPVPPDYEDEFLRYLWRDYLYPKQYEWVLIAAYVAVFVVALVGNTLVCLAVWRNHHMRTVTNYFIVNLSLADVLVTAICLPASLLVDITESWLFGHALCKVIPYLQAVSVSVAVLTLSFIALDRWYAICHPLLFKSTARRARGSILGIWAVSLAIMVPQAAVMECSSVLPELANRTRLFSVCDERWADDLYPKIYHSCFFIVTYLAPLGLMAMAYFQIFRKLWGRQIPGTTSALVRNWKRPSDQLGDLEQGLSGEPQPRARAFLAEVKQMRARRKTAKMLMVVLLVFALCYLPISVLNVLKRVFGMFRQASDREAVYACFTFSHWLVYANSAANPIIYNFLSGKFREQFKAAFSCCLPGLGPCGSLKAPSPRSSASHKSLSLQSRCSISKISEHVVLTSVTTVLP
# OX1R antag-2: human HCRTR1 antagonism; O43613; CHO/OX1R cells, Fluo-8 calcium fluorescence, orexin A; inhibition, % at 5 µM; 330,000 compounds, 0.43% hits; AID 434989;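 active = inhibition above its plate's threshold, mean inhibition of all tested compounds on the plate plus 3 SD, cut at about 37% in these data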;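 note: 0% = orexin A challenge wells and 100% = SB-334867-A antagonist wells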
# NTR1 agonist: activates human neurotensin receptor 1 | P30989 | activation, % at 20 µM | 330,000 compounds, 0.17% hits | NTR1-U2OS beta-arrestin-GFP spot imaging, agonist mode;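 active = activation at or above 40% of the spot to cytoplasm intensity ratio, with at least 20 cells analyzed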;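 note: 0% = DMSO without peptide and 100% = 100 nM NTR1 peptide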
# CHO parental Ca: counter-screen: ATP calcium response change in parental CHO cells | inhibition, % at 5.6 µM | parental CHO-K1, ATP-induced calcium, Fluo-8 fluorescence | AID 463079 | 330,000 compounds, 0.63% hits;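 active = inhibition above that plate's mean sample inhibition plus 3 SD, cut at about 26% in these data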;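 note: 0% = ATP-challenged DMSO wells and 100% = DMSO wells without ATP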
#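 Test system: parental CHO cells; detection: calcium-sensitive Fluo-8 fluorescence; evaluation: percent inhibition of calcium signal; also added: ATP as calcium-mobilizing challenge; repeats: one well per compound; control set: ATP-challenged DMSO wells low, unchallenged DMSO wells high; compound: single nominal dose of 5.6 µM per compound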
# TAAR1 antag: human TAAR1 antagonism; CHO RD-HGA16 TAAR1, Fluo-8 calcium fluorescence, antagonist; inhibition, % at 3 µM; 360,000 compounds, 1.5% hits; AID 624466;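 active = inhibition above a per-plate cutoff, the mean inhibition of test compounds on that plate plus 3 SD, cut at about 49% in these data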;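 note: 0% = DMSO plus EC80 beta-PEA response and 100% = DMSO alone without agonist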
#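 Test system: RD-HGA16 CHO cells with stable hTAAR1 and Gα16 / Probe or stimulus: EC80 β-phenethylamine stimulus / Times: seeding 17-24 h prior, 75-min 37 °C, 30-min RT dye loading / Detection: Fluo-8 calcium-sensitive fluorescence / Read-out basis: % inhibition scaled between DMSO and EC80 PEA controls / Repeats: singlicate, one well per test compound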
# An asterisk follows results filed as active; · = not tested or not shown.
SMILES,TAAR1 agonist,OX1R antag-1,OX1R antag-2,NTR1 agonist,CHO parental Ca,TAAR1 antag
COc1ccc(CN(C)S(=O)(=O)c2nnc(NC(=O)c3cccc(F)c3)s2)cc1OC,4,43*,-28,0,-1,17
COc1ccccc1-c1cc(NC=O)c2ncc(-c3ccc(F)cc3)n2c1,52*,·,·,·,·,51*
Cc1ccc(OCCN2CCC2(C)C(=O)NCc2ccc(C(F)(F)F)cc2)cc1 (stereo not drawn),0,·,·,·,·,-19
O=C(c1ccco1)N1CCN(c2ncnc3c2oc2ccccc23)CC1,14,74*,0,-3,-14,10
Cc1ccc(C(=O)NNc2ncnc3c2cnn3C)cc1,0,10,-13,-1,0,-5
Cc1nc2ccccc2n1Cc1ccc(Cl)cc1,2,43,4,3,31*,-2
CCOc1ccccc1N1C(=O)CN(Cc2ccc(OC)c(OC)c2)C1=S,4,56*,-16,-1,-28,8
COc1ccccc1N1CCN(CC(=O)Nc2ccccc2C(=O)NCCc2ccccc2)CC1,11,0,-14,12,-16,55*
COc1cccc2cc(C(=O)NCCN3CCOCC3)c(=O)oc12,4,39*,-5,0,-13,-13
N#C/C(=N\Nc1cccc(C(F)(F)F)c1)C(=O)c1ccsc1,2,55*,36,5,1,-25
Nc1nonc1-n1nnc(C(=O)N/N=C/c2cccc(Cl)c2)c1-c1ccc2c(c1)OCO2,15,22,10,2,7,29
O=C1CCCN2N=C(SCC(=O)Nc3cccc(Cl)c3)SC2=N1,13,17,-17,-1,-6,-9
Cc1cc(-n2c(C)cc(C(=O)CSc3ncnc4ccccc34)c2C)no1,15,47*,70*,4,66*,45
COc1ccc(CNC(=O)c2ccc(Cn3cc(Br)cn3)o2)cc1,1,31,-19,-1,-18,-22
NC(Cc1ccc(C(F)(F)F)cc1)c1csc(Nc2ncccn2)n1 (stereo not drawn),19,·,·,·,·,9
CC(C)CC(=O)Nc1nc(-c2ccc(S(=O)(=O)N3CCOCC3)cc2)cs1,9,·,·,4,·,6
COc1cccc(CC(NC(C)=O)C(=O)NC2CCN(C(=O)c3ccncc3)CC2)c1OC (stereo not drawn),3,·,·,-1,·,13
CC1CCN(C(=O)c2ccccc2NS(=O)(=O)c2ccccc2)CC1,0,50*,-21,1,-12,-10
O=C(/C=C/c1ccccc1)Nc1cccnc1,12,13,10,0,0,0
O=S(=O)(NCc1ccc2c(c1)OCO2)c1ccc2oc3ccccc3c2c1,13,52*,-8,4,-4,9
CC1CC(C)CN(C(=S)Nc2ccc(SC(F)F)cc2)C1 (stereo not drawn),41*,19,5,0,-9,15
COc1ccccc1CCNC(=O)C(=O)NCC1OCCN1C(=O)c1ccc(Cl)cc1 (stereo not drawn),31,18,-28,2,-20,15
O=C(O)c1ccc(Sc2nnc3ccccn23)c([N+](=O)[O-])c1,7,72*,-12,1,-9,0
O=C(Nc1cccc(C(F)(F)F)c1)c1cc(-c2ccc(F)cc2)on1,8,10,-19,2,58*,8
O=C1C2C3C=CC(C4CC34)C2C(=O)N1/N=C/c1ccc(-c2ccc(Cl)cc2[N+](=O)[O-])o1 (stereo not drawn),12,24,-9,10,-4,52*
SMILES,TAAR1 agonist,OX1R antag-1,OX1R antag-2,NTR1 agonist,CHO parental Ca,TAAR1 antag
Cc1onc(-c2c(Cl)cccc2Cl)c1/C(N)=N/OC(=O)C(C)(C)C,11,3,-16,0,-18,1
O=C(NCC1CCCN1S(=O)(=O)c1cccs1)C(=O)Nc1ccccc1Cl (stereo not drawn),5,45*,0,0,2,-14
Cc1ccc(S(=O)(=O)N2CCOCC2)cc1NC(=O)c1cc(-c2ccccn2)nc2ccccc12,14,7,-32,8,-18,49*
C[C@H]1CNCCN1c1ccc(N2CCS(=O)(=O)CC2)c(C#N)c1,1,·,·,·,·,7
Cc1ccc(C)c(NC(=O)CN(C)C(=O)c2cccc(N3C(=O)CCC3=O)c2)c1,1,12,-22,0,-9,-23
CCOc1ccc(CCN2C(=S)N([C@@H](Cc3ccc(O)cc3)CN3CCC[C@@H]3CN3C(=S)NC[C@@H]3Cc3ccc(O)cc3)C[C@@H]2Cc2ccc(O)cc2)cc1,1,·,·,·,·,3
CCCC(=O)N1CCN(c2ccc(NC(=O)c3cccs3)cc2Cl)CC1,4,9,-33,0,-15,8
Cc1ccc(-c2[nH]nc(N)c2N=Nc2ccccc2C)cc1,3,48,14,16,56*,-11
COc1ccccc1NC(=O)CSc1nnc2ccccn12,2,-2,-5,2,-3,-1
CCN1CCN(C(=O)CCc2nnc3ccc(N4CCC5(CC4)OCCO5)nn23)CC1,2,25,-7,0,15,-21
N=c1sccn1CC(=O)Nc1cc(S(=O)(=O)N2CCCC2)ccc1Cl,0,11,-17,0,-15,-1
COc1ccc(C2CC(=O)C(c3ccc([N+](=O)[O-])cc3)=CN2Cc2ccccc2)cc1 (stereo not drawn),6,·,·,·,·,13
O=C1[C@@H]2Cc3c([nH]c4ccccc34)C(c3ccccc3)N2C(=O)CN1CCO (stereo partly drawn),10,4,-9,-1,-8,-4
COc1cc(CNC(=O)C2CCC(=O)N(C3CCCCCC3)C2)cc(OC)c1 (stereo not drawn),5,16,-24,-1,-14,-14
CCCCc1ccc(NC(=O)c2ccc(N(C)S(C)(=O)=O)cc2)cc1,26,17,10,4,69*,-21
O=C1NC[C@H](c2ccccc2)OC(=O)[C@@H](Cc2ccc(F)cc2)CC/C=C/C[C@H]1CC(=O)N(CCO)Cc1ccccc1,30,18,8,25,-20,71*
O=C(COc1ncnc2cc([N+](=O)[O-])ccc12)N(CCc1ccccc1)Cc1ccccc1,21,12,54*,0,72*,15
